Results published in ChEMBL document CHEMBL1137382, “Synthesis and structure-activity relationships of carbazole sulfonamides as a novel class of antimitotic agents against solid tumors” (J Med Chem, 2006).
One block for each compound: values may come before it. The source made the active and inactive calls. The rule behind the calls is not given here.

Columns and labels:
[1] = test system: CEM (human); assay: Antiproliferative activity against human CEM cells after 72 hrs
[2] = test system: PC-3; assay: Antiproliferative activity against human PC3 cells after 72 hrs; assay type: functional, cell-based; details: PC-3, 72 h
Outline: (§1)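 Cells grown in RPMI-1640 with 10% heat-inactivated FCS, penicillin and streptomycin, 5% CO2, 37 °C, used in exponential growth. 5 × 10⁴ cells per well exposed to compound at 0–10 µM for 72 h at 37 °C. IC50 (concentration killing 50% of cells versus untreated controls) determined in duplicate by nonlinear regression.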

[3] = Antiproliferative activity against human DND1 cells after 72 hrs; assay type: functional, cell-based; details: DND1, 72 h
Outline: as §1

[4] = test system: MOLT-3; assay: Antiproliferative activity against human Molt3 cells after 72 hrs; assay type: functional, cell-based; details: MOLT-3, 72 h
Outline: as §1

[5] = test system: Bel-7402; assay: Antiproliferative activity against human Bel7402 cells after 72 hrs; assay type: functional, cell-based; details: Bel-7402, 72 h
Outline: as §1

[6] = test system: MCF7; assay: Antiproliferative activity against human MCF7 cells after 72 hrs; assay type: functional, cell-based; details: MCF7, 72 h
Outline: as §1

[7] = test system: DU-145; assay: Antiproliferative activity against human DU145 cells after 72 hrs; assay type: functional, cell-based; details: DU-145, 72 h
Outline: as §1

[8] = test system: MCF7; assay: Induction of apoptosis in human MCF7 cell line assessed as increase in cdc2 expression upto 48 hrs; assay type: functional, cell-based
Outline: (§2)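 MCF-7 cells treated at 0.022–2.2 µM, or at 0.22 µM for 0–48 h. Lysed on ice in Tris/NaCl/NP-40/PMSF/aprotinin buffer and protein measured by Bradford. Blots blocked in 5% milk/TBST and probed with monoclonal antibodies to bcl-2, p53, cdc-2 and cyclin B1, then HRP anti-mouse. Signals detected by ECL on film.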

[9] = test system: DMS-79; assay: Antiproliferative activity against human DMS79 cells after 72 hrs; assay type: functional, cell-based; details: DMS-79, 72 h
Outline: as §1

[10] = test system: MCF7; assay: Cell cycle arrest in MCF7 cells by accumulation at M phase at 0.22 to 1.1 uM after 24 hrs; assay type: functional, cell-based; details: Homo sapiens
Outline: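 MCF-7 cells exposed at 0.22 µM for up to 24 h. Cells trypsin/EDTA-harvested (1.5 × 10⁶), PBS-washed, RNase-treated (0.5 µg/µL final, 37 °C, 30 min), fixed in ice-cold 70% ethanol ≥12 h at 4 °C, and stained with propidium iodide (0.1 µg/µL final, 4 °C, 60 min). ≥10⁴ events analysed by flow cytometry. Mitotic arrest also scored on Giemsa-stained cytospins by chromosome spreading.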

[11] = test system: MCF7; assay: Induction of apoptosis in human MCF7 cell line assessed as increase in P-p53 expression upto 48 hrs; assay type: functional, cell-based
Outline: as §2

[12] = test system: Bel-7402; assay: Reduction in tumor volume of human Bel7402 cell xenografted in nude mice at 60 mg/kg, ip; assay type: functional; details: Mus musculus, Bel-7402, ip, route intraperitoneal
Outline: (§3)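 Female nude mice carry sc xenografts (MCF-7, 8 × 10⁶ cells, after sc estrogen 0.25 mg/mouse 24 h before; or Bel-7402). At 90–120 mm³, mice were randomised into groups of five. Dosing ip q2d for 5–6 weeks, 100 mg/kg for MCF-7 and 60 mg/kg for Bel-7402, with a solvent control. Tumor volume from caliper width and length, mean of n = 5.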

[13] = Toxicity ip dosed mouse; assay type: organism-based; details: in vivo
[14] = test system: MCF7; assay: Induction of apoptosis in human MCF7 cell line assessed as increase in cyclin B1 expression upto 48 hrs; assay type: functional, cell-based
Outline: as §2

[15] = test system: MCF7; assay: Reduction in tumor volume of human MCF7 cell xenografted in nude mice at 100 mg/kg, ip; assay type: functional; details: Mus musculus, route intraperitoneal
Outline: as §3

Compound: COc1cc(NS(=O)(=O)c2ccc3c(c2)c2ccccc2n3C)c(OC)cc1Cl
IC50 [1]: 0.046 µM

IC50 [2]: 0.144 µM
IC50 [4]: 0.048 µM
IC50 [5]: 0.096 µM
IC50 [6]: 0.048 µM
IC50 [7]: 0.144 µM
Compound: CCn1c2ccccc2c2cc(S(=O)(=O)Nc3ccc(OC)cc3OC)ccc21
IC50 [3]: 0.12 µM
IC50 [1]: 0.057 µM

Compound: CCn1c2ccccc2c2cc(S(=O)(=O)Nc3cc(OC)c(OC)c(OC)c3)ccc21
Activity [8]: Active
IC50 [9]: 1.9 µM
Activity [10]: Active
IC50 [2]: 0.201 µM
IC50 [3]: 0.089 µM
IC50 [4]: 0.02 µM
Activity [11]: Active
inhibition in vivo at 60 mg/kg [12]: 55%
LD50 [13]: > 500 mg/kg
IC50 [5]: 0.201 µM
IC50 [6]: 0.089 µM
IC50 [1]: 0.056 µM
Activity [14]: Active
inhibition in vivo at 100 mg/kg [15]: 75%
IC50 [7]: 0.603 µM

IC50 [2]: 0.78 µM
IC50 [4]: 0.049 µM
IC50 [5]: 0.219 µM
IC50 [6]: 0.098 µM
IC50 [7]: 0.365 µM
Compound: CCn1c2ccccc2c2cc(S(=O)(=O)Nc3cc(OC)ccc3OC)ccc21
IC50 [3]: 0.195 µM
IC50 [1]: 0.061 µM

Compound: CCn1c2ccccc2c2cc(S(=O)(=O)Nc3ccc(F)cc3)ccc21
IC50 [1]: 2.17 µM

Compound: COc1cc(NS(=O)(=O)c2ccc3[nH]c4ccccc4c3c2)cc(OC)c1OC
IC50 [1]: 0.606 µM

Compound: CCn1c2ccccc2c2cc(S(=O)(=O)Nc3cc(C(F)(F)F)cc(C(F)(F)F)c3)ccc21
IC50 [1]: > 10 µM

Compound: COc1cc(NS(=O)(=O)c2ccc3oc4ccccc4c3c2)cc(OC)c1OC
IC50 [1]: > 10 µM

Compound: CCn1c2ccccc2c2cc(S(=O)(=O)Nc3cc(OC)cc(OC)c3)ccc21
IC50 [1]: 0.974 µM

Compound: CCn1c2ccccc2c2cc(NS(=O)(=O)c3cccc(OC)c3)ccc21
IC50 [1]: 0.789 µM

Compound: CCn1c2ccccc2c2cc(NS(=O)(=O)c3ccc(OC)c(OC)c3)ccc21
IC50 [1]: 2.65 µM

Compound: CCn1c2ccccc2c2cc(S(=O)(=O)Nc3ccc(OC)c(N)c3)ccc21
IC50 [1]: 2.2 µM

Compound: COc1ccc(/C=C\c2cc(OC)c(OC)c(OC)c2)cc1O [COMBRETASTATIN A4]
IC50 [9]: 0.124 µM
IC50 [2]: 0.0028 µM
IC50 [3]: 0.0025 µM
IC50 [4]: 0.0093 µM
IC50 [5]: 0.01 µM
IC50 [6]: 0.012 µM
IC50 [1]: 0.0019 µM
IC50 [7]: 0.0093 µM

IC50 [2]: 0.09 µM
IC50 [4]: 0.067 µM
IC50 [5]: 0.135 µM
IC50 [6]: 0.067 µM
IC50 [7]: 0.169 µM
Compound: CCn1c2ccccc2c2cc(S(=O)(=O)Nc3cc(OC)c(Cl)cc3OC)ccc21
IC50 [3]: 0.09 µM
IC50 [1]: 0.056 µM

Compound: CCn1c2ccccc2c2cc(S(=O)(=O)Nc3ccc(OC)cc3)ccc21
IC50 [1]: > 10 µM

IC50 [2]: 0.116 µM
IC50 [4]: 0.019 µM
IC50 [5]: 0.116 µM
IC50 [6]: 0.07 µM
IC50 [7]: 0.232 µM
Compound: COc1cc(NS(=O)(=O)c2ccc3c(c2)c2ccccc2n3C)cc(OC)c1OC
IC50 [9]: 2.09 µM
IC50 [3]: 0.07 µM
IC50 [1]: 0.046 µM

Compound: CCn1c2ccccc2c2cc(NS(=O)(=O)c3ccc(OC)cc3)ccc21
IC50 [1]: > 10 µM

Compound: CCn1c2ccccc2c2cc(NS(=O)(=O)c3ccc(OC)cc3[N+](=O)[O-])ccc21
IC50 [1]: > 10 µM

Compound: COc1cc([C@@H]2c3cc4c(cc3[C@H](O)[C@H]3COC(=O)[C@H]23)OCO4)cc(OC)c1OC [PODOFILOX]
IC50 [9]: 0.023 µM
IC50 [2]: 0.01 µM
IC50 [3]: 0.012 µM
IC50 [4]: 0.014 µM
IC50 [5]: 0.0091 µM
IC50 [6]: 0.015 µM
IC50 [1]: 0.0072 µM
IC50 [7]: 0.052 µM

Compound: CCn1c2ccccc2c2cc(S(=O)(=O)Nc3ccc4c(c3)OCO4)ccc21
IC50 [1]: 6.25 µM

Compound: CCn1c2ccccc2c2cc(NS(=O)(=O)c3cccc(C#N)c3)ccc21
IC50 [1]: 1.32 µM

Compound: CCn1c2ccccc2c2cc(S(=O)(=O)Nc3ccc(OC)c(Cl)c3)ccc21
IC50 [1]: 0.482 µM

Compound: CCn1c2ccccc2c2cc(NS(=O)(=O)c3ccc(OC)cc3N)ccc21
IC50 [1]: > 10 µM

Compound: CCn1c2ccccc2c2cc(S(=O)(=O)Nc3cc(Cl)c(OC)cc3OC)ccc21
IC50 [1]: 0.067 µM

Compound: CCn1c2ccccc2c2cc(S(=O)(=O)Nc3ccc(OC)c(OC)c3)ccc21
IC50 [1]: 2.44 µM

Compound: COc1cc(OC)c(NS(=O)(=O)c2ccc3c(c2)c2ccccc2n3C)c(OC)c1
IC50 [1]: 0.07 µM

Compound: CCn1c2ccccc2c2cc(S(=O)(=O)NCc3cc(OC)c(OC)c(OC)c3)ccc21
IC50 [1]: > 10 µM

Compound: CCn1c2ccccc2c2cc(NS(=O)(=O)c3cc(OC)ccc3OC)ccc21
IC50 [1]: 0.603 µM
